Measured values taken from ChEMBL document CHEMBL5724801, “EUbOPEN Chemogenomics Library - Multiplex” (2024).
Values joined by “and” are separate entries in the source; they are usually repeats but may differ in a detail not shown here. Equal entries are not always repeated.

System: Fibroblast
Assay: Multiplex assay against human fibroblast
Assay type: toxicity, cell-based
How it was run: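 Phenotypes for tubulin, mitochondrial mass and membrane permeability are expressed as per cents of healthy-nucleus cells. Cells were stained live at seeding with Hoechst33342, BioTracker Green Microtubule Cytoskeleton Dye, MitoTracker Red and Annexin V Alexa Fluor 680, then imaged after compound addition on a CQ1 microscope at 37°C and 5% CO2. Machine-learning gating in CellPathfinder separated Hoechst high-intensity objects from normal cells, divided normal cells by nuclear state (healthy, pyknosed, fragmented) and divided pyknosed cells into mitotic or apoptotic.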

[1] = 12 h, 1 µM, compound concentration 1 uM
[2] = 12 h, 10 µM, compound concentration 10 uM
[3] = 24 h, 1 µM, compound concentration 1 uM
[4] = 24 h, 10 µM, compound concentration 10 uM
[5] = 48 h, 1 µM, compound concentration 1 uM
[6] = 48 h, 10 µM, compound concentration 10 uM

Compound: Cc1cc(O)c(-c2ccc([C@@H](C)CN(C)C)cc2)c2c1[nH]c(=O)c1sccc12
- Population Healthy Nuclei (%) [1]: 67% and 56% and 55.08% and 75.51%
- Population Hoechst High Intensity Objects (%) [1]: 7% and 2% and 0%
- Population Membrane Permeable-Phenotype (%) [1]: 1% and 4% and 5.83% and 9.91%
- Population Mitochondria Different-Phenotype (%) [1]: 17% and 12% and 18.45% and 20.72%
- Population Mitotic Cells (%) [1]: 72.41% [middle of 4 runs]
- Population Normal (%) [1]: 92% and 97% and 100%
- Population Pyknosed Nuclei (%) [1]: 20% and 21% and 33.16% and 19.73%
- Population Tubulin-Different-Phenotype (%) [1]: 44% and 52% and 26.21% and 40.54%
- Total Cell Count [1]: 145 and 115 and 187 and 147
- Population Apoptotic (%) [2]: 69% [middle of 4 runs]
- Population Healthy Nuclei (%) [2]: 63% and 55% and 58.38% and 64.17%
- Population Hoechst High Intensity Objects (%) [2]: 6% and 5% and 0%
- Population Membrane Permeable-Phenotype (%) [2]: 8.7% [middle of 4 runs]
- Population Mitochondria Different-Phenotype (%) [2]: 40% [middle of 4 runs]
- Population Mitotic Cells (%) [2]: 30% and 75.86% and 55.84%
- Population Normal (%) [2]: 93% and 94% and 100%
- Population Pyknosed Nuclei (%) [2]: 29.44% [middle of 4 runs]
- Population Tubulin-Different-Phenotype (%) [2]: 90% and 80% and 81.74% and 85.06%
- Total Cell Count [2]: 146 and 137 and 197 and 240
- Population Healthy Nuclei (%) [3]: 66% and 54% and 64.88% and 75%
- Population Hoechst High Intensity Objects (%) [3]: 7% and 9% and 0%
- Population Membrane Permeable-Phenotype (%) [3]: 0% and 1% and 5.5% and 9.26%
- Population Mitochondria Different-Phenotype (%) [3]: 21.1% [middle of 4 runs]
- Population Mitotic Cells (%) [3]: 54% and 47% and 85.37% and 84.62%
- Population Normal (%) [3]: 92% and 90% and 100%
- Population Pyknosed Nuclei (%) [3]: 21% and 16% and 24.4% and 18.06%
- Population Tubulin-Different-Phenotype (%) [3]: 73% and 56% and 47.71% and 50.93%
- Total Cell Count [3]: 119 and 111 and 168 and 144
- Population Apoptotic (%) [4]: 57% [middle of 4 runs]
- Population Healthy Nuclei (%) [4]: 65% and 51% and 52.84% and 54.55%
- Population Hoechst High Intensity Objects (%) [4]: 3% and 8% and 0%
- Population Membrane Permeable-Phenotype (%) [4]: 0% and 3% and 6.45% and 8.77%
- Population Mitochondria Different-Phenotype (%) [4]: 42% and 34% and 53.76% and 42.11%
- Population Mitotic Cells (%) [4]: 43.68% [middle of 4 runs]
- Population Normal (%) [4]: 96% and 91% and 100%
- Population Pyknosed Nuclei (%) [4]: 34.66% [middle of 4 runs]
- Population Tubulin-Different-Phenotype (%) [4]: 87% and 81% and 80.65% and 92.11%
- Total Cell Count [4]: 122 and 124 and 176 and 209
- Population Apoptotic (%) [5]: 57% [middle of 4 runs]
- Population Healthy Nuclei (%) [5]: 55% and 48% and 49.14% and 75.38%
- Population Hoechst High Intensity Objects (%) [5]: 7% and 9% and 0%
- Population Mitochondria Different-Phenotype (%) [5]: 20% [middle of 4 runs]
- Population Mitotic Cells (%) [5]: 52% [middle of 4 runs]
- Population Normal (%) [5]: 92% and 90% and 100%
- Population Pyknosed Nuclei (%) [5]: 24% and 20% and 28.57% and 19.23%
- Population Tubulin-Different-Phenotype (%) [5]: 70% and 62% and 43.02% and 59.18%
- Total Cell Count [5]: 118 and 103 and 175 and 130
- Population Apoptotic (%) [6]: 70% and 71% and 49.33% and 79.12%
- Population Healthy Nuclei (%) [6]: 53% and 43% and 45.16% and 48.13%
- Population Hoechst High Intensity Objects (%) [6]: 10% and 7% and 0%
- Population Membrane Permeable-Phenotype (%) [6]: 0% and 8.33% and 20%
- Population Mitochondria Different-Phenotype (%) [6]: 53% and 30% and 44.05%
- Population Mitotic Cells (%) [6]: 29% [middle of 4 runs]
- Population Normal (%) [6]: 89% and 92% and 100%
- Population Tubulin-Different-Phenotype (%) [6]: 89% and 85% and 58.33% and 77.78%
- Total Cell Count [6]: 117 and 136 and 186 and 187

Compound: CC/C(=C(\c1ccc(O)cc1)c1ccc(OCCN(C)C)cc1)c1ccccc1 [AFIMOXIFENE]
- Population Apoptotic (%) [1]: 6.78% and 3.57%
- Population Fragmented Nuclei (%) [1]: 14.83% and 6.12%
- Population Healthy Nuclei (%) [1]: 56.94% and 79.59%
- Population Hoechst High Intensity Objects (%) [1]: 0%
- Population Membrane Permeable-Phenotype (%) [1]: 2.52% and 2.56%
- Population Mitochondria Different-Phenotype (%) [1]: 7.56% and 8.97%
- Population Mitotic Cells (%) [1]: 93.22% and 96.43%
- Population Normal (%) [1]: 100%
- Population Pyknosed Nuclei (%) [1]: 28.23% and 14.29%
- Population Tubulin-Different-Phenotype (%) [1]: 14.29% and 22.44%
- Total Cell Count [1]: 209 and 196
- Population Fragmented Nuclei (%) [2]: 14.55% and 7.74%
- Population Healthy Nuclei (%) [2]: 54.55% and 72.76%
- Population Hoechst High Intensity Objects (%) [2]: 0%
- Population Membrane Permeable-Phenotype (%) [2]: 3.33% and 2.55%
- Population Mitochondria Different-Phenotype (%) [2]: 25.56% and 23.83%
- Population Mitotic Cells (%) [2]: 94.12% and 80.95%
- Population Normal (%) [2]: 100%
- Population Pyknosed Nuclei (%) [2]: 30.91% and 19.5%
- Population Tubulin-Different-Phenotype (%) [2]: 54.44% and 66.38%
- Total Cell Count [2]: 165 and 323
- Population Apoptotic (%) [3]: 8.77% and 18.75%
- Population Fragmented Nuclei (%) [3]: 10.78% and 8.21%
- Population Healthy Nuclei (%) [3]: 64.66% and 83.59%
- Population Hoechst High Intensity Objects (%) [3]: 0%
- Population Membrane Permeable-Phenotype (%) [3]: 4% and 2.45%
- Population Mitochondria Different-Phenotype (%) [3]: 6.67% and 9.82%
- Population Mitotic Cells (%) [3]: 91.23% and 81.25%
- Population Normal (%) [3]: 100%
- Population Pyknosed Nuclei (%) [3]: 24.57% and 8.21%
- Population Tubulin-Different-Phenotype (%) [3]: 18% and 23.31%
- Total Cell Count [3]: 232 and 195
- Population Apoptotic (%) [4]: 17.65% and 48.31%
- Population Fragmented Nuclei (%) [4]: 12.57%
- Population Healthy Nuclei (%) [4]: 50.27% and 67.6%
- Population Hoechst High Intensity Objects (%) [4]: 0%
- Population Membrane Permeable-Phenotype (%) [4]: 3.26% and 2.76%
- Population Mitochondria Different-Phenotype (%) [4]: 29.35% and 27.19%
- Population Mitotic Cells (%) [4]: 82.35% and 51.69%
- Population Normal (%) [4]: 100%
- Population Pyknosed Nuclei (%) [4]: 37.16% and 27.73%
- Population Tubulin-Different-Phenotype (%) [4]: 70.65% and 79.72%
- Total Cell Count [4]: 183 and 321
- Population Fragmented Nuclei (%) [5]: 9.52% and 11.27%
- Population Healthy Nuclei (%) [5]: 83.67% and 81.69%
- Population Hoechst High Intensity Objects (%) [5]: 0%
- Population Membrane Permeable-Phenotype (%) [5]: 1.22% and 2.3%
- Population Mitochondria Different-Phenotype (%) [5]: 9.35% and 5.17%
- Population Mitotic Cells (%) [5]: 95% and 73.33%
- Population Normal (%) [5]: 100%
- Population Pyknosed Nuclei (%) [5]: 6.8% and 7.04%
- Population Tubulin-Different-Phenotype (%) [5]: 8.94% and 25.86%
- Total Cell Count [5]: 294 and 213
- Population Apoptotic (%) [6]: 28.57% and 43.14%
- Population Healthy Nuclei (%) [6]: 71.37% and 80.49%
- Population Hoechst High Intensity Objects (%) [6]: 0%
- Population Membrane Permeable-Phenotype (%) [6]: 4.71%
- Population Mitochondria Different-Phenotype (%) [6]: 13.37% and 7.41%
- Population Mitotic Cells (%) [6]: 71.43% and 56.86%
- Population Normal (%) [6]: 100%
- Population Pyknosed Nuclei (%) [6]: 8.71% and 13.82%
- Population Tubulin-Different-Phenotype (%) [6]: 49.42% and 76.77%
- Total Cell Count [6]: 241 and 369
